# Laboratory results: PMC11543989 (Communications Biology, 2024)
# pIC50: −log10 of the molar value. “Also recorded” adds a separate entry of the source.
# How the values were obtained:
# [1] = tested on: HCoV-229E; assay: microbe, parasite or virus in culture; format: cell-based
# [2] = tested on: HCoV-229E; format: cell-based
# [3] = tested on: SARS-CoV-2 replicon; assay: HeLa-integrated SARS-CoV-2 replicon activity, N-HiBiT luminescence; format: cell-based
# Procedure, shortened: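 HeLa Flp-In T-REx replicon cells plated at 10% confluence, then induced 24 h later with 3 µg/mL doxycycline in regular FBS. After 16-24 h, a lytic detergent buffer with LgBiT and furimazine was added at a volume equal to the media to complement HiBiT-tagged nucleoprotein. Plates were shaken 10 min before reading luminescence. Replicon-free parental cells gave background; compound concentrations were compared with DMSO.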
# [4] = tested on: HCoV-229E; format: cell-based; remark: listed apart in the source
# [5] = tested on: HCoV-229E; settings: concentrations higher than 0.1 µM; cited from earlier work
# [6] = tested on: SARS-CoV-2; settings: cited from earlier work
# [7] = tested on: AMPK, mTOR, Akt; format: cell-based, human
# [8] = tested on: HCoV-229E; format: cell-based; remark: listed apart in the source
# [9] = tested on: SARS-CoV-2 SB2 strain
# [10] = tested on: SARS-CoV-2; format: cell-based
# [11] = tested on: AMPK, mTOR, Akt; format: cell-based, human; settings: 30 µM, HeLa-replicon cells, doxycycline 24 hours
# [12] = tested on: proximal lung organoids; assay: Organoid viability by LDH release; format: cell-based, human; settings: days 3 and 4, cordycepin 30 µM
# Procedure, shortened: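 Human proximal airway organoids derived from embryonic stem cells, expanded in matrigel in AES expansion medium, plated as one matrigel dome (~2000 organoids) per well. Test compounds (10 or 30 µM) or 0.5% DMSO were added on day 0, with three domes per condition. LDH release was read over 4 days; absorbance at 490 nm minus 680 nm background was converted to % cytotoxicity.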
structure (smiles),measurement,setting,value
"CN(C)C(=N)N=C(N)N [Metformin, metformin]","229E replication, various concentrations",[1],inhibited 229E replication in a dose-dependent manner
Nc1ncnc2c1ncn2[C@@H]1O[C@H](COP(=O)(O)OP(=O)(O)OP(=O)(O)O)C[C@H]1O [cordycepin-TP],229E S protein expression (IF),[2],did not impact S protein expression
same,229E viral RNA release,"[1]; 10 µM, same concentration as cordycepin, […]",only weakly inhibited viral RNA release
"CCC(CC)COC(=O)[C@H](C)N[P@](=O)(OC[C@H]1O[C@@](C#N)(c2ccc3c(N)ncnn23)[C@H](O)[C@@H]1O)Oc1ccccc1 [Remdesivir, remdesivir]",pIC50,"[3]; read-out: IC50, inhibition of replicon activity, 3 µg/mL doxycycline, 24 hours",6.40
same,"229E viral RNA release, pre-treatment assay",[4],little to no inhibition
same,inhibition of 229E,[5],~100%
COc1ccc2c(c1)[nH]c1c(C)nccc12 [harmine],pIC50,[6],5.12
"Nc1ncnc2c1ncn2[C@@H]1O[C@H](CO)C[C@H]1O [Cordycepin, cordycepin]",phosphorylation level of AMPK,[7],increased
same,protein level of AMPK,[7],remained constant
same,total levels of mTOR and Akt compared to DMSO,[7],large decrease
same,"infectivity by TCID50, fold higher than that observed for BTZ-1 and ADEP-42",[8],around 5 fold
same,pIC50,"[1]; Human coronavirus 229E, Huh-7, read-out: IC50, 229E viral replication (Fig. 6B)",5.68
same,reduction of SARS-CoV-2 RNA release,[9],99%
same,SI = CC50/IC50,[9]; SARS-CoV-2,more than 20
same,inhibition of replicon activity,"[3]; 3 µg/mL doxycycline, 24 hours",did not show inhibition of replicon activity
same,difference in SARS-CoV-2 viral RNA release compared to DMSO,[10],100 fold
same,"229E viral RNA release in media, time of incubation assay",[4],dramatically reduced viral RNA release in media even up to 72 hpi
same,"229E viral RNA release, pre-treatment assay",[4],reduced viral RNA release; also recorded: strong inhibition
same,"level of 229E viral RNA released, time of removal assay",[4],reduced the level of viral RNA released even after being removed
same,"AMPK, mTOR or Akt phosphorylation",[11],No significant changes
same,total Akt levels,[11],did decrease
same,total mTOR protein levels,[11],not affected
same,cytotoxicity (LDH assay),[12],below 20%
